Measured values published in article PMC8453095 (Journal of molecular biology, 2021).

How the values were obtained:
full-length DnaG = biological target: T1, full-length DnaG (Bacillus subtilis, UniProt P05096); type: biochemical
T1 sequence (P05096 1-603): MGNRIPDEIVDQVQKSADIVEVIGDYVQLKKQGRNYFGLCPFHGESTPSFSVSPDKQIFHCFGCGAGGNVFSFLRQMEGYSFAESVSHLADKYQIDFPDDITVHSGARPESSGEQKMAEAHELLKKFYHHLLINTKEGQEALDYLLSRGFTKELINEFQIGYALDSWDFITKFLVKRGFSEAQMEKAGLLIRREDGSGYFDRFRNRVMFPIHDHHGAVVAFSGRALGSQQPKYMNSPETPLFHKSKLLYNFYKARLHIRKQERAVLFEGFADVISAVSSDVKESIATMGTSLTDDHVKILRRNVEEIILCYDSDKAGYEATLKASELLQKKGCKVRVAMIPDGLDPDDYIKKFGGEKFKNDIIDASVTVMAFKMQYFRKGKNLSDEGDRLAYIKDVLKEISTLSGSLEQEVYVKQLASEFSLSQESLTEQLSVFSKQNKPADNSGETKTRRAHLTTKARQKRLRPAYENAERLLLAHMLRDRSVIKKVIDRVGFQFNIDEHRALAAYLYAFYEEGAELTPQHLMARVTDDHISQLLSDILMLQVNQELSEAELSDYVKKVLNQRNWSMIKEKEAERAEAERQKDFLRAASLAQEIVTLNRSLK
Method in brief: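 Full-length His-tagged DnaG, Ni-affinity purified, at 100 nM was added last to 500 nM ssDNA template with 0.4 mM ATP, CTP, UTP and GTP at 0, 12.5, 25, 50, 100, 200 or 400 μM, preincubated ± inhibitor. Buffer: 50 mM Tris pH 7.5 with Mg2+, Mn2+, Ca2+ and 10 mM DTT. Incubated 37°C, 30 min; heteroduplex dye fluorescence read at four time points. V0 per enzyme; Ki fitted to competitive/uncompetitive/noncompetitive/mixed models; n≥3.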

DnaG(ZBD+RPD) = DnaG(ZBD+RPD) (Bacillus subtilis, UniProt P05096); type: biochemical
Method in brief: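 His-tagged DnaGΔ440-603 (ZBD+RPD), expressed in BL21(DE3) cells and Ni-affinity purified, used at 200 nM. Template (500 nM ssDNA) and NTPs (0.4 mM ATP, CTP, UTP; GTP 0–400 μM) briefly preincubated ± inhibitor before enzyme. Buffer: 50 mM Tris pH 7.5, 10 mM Mg acetate, 5 mM MnCl2, 5 mM CaCl2. Ran at 37°C. Dye read at 5, 10, 20 and 30 min (ex 485/em 528 nm). V0 was normalised to enzyme, and Ki came from inhibition-model fits; n≥3.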

Structure (SMILES) | Ki (full-length DnaG) [µM] | Ki (DnaG(ZBD+RPD)) [µM]
Nc1nc2c(ncn2[C@@H]2O[C@H](COP(=O)(O)OP(=O)(O)O)[C@@H](OP(=O)(O)OP(=O)(O)O)[C@H]2O)c(=O)[nH]1 [ppGpp] | 777 ± 110 | –
Nc1nc2c(ncn2[C@@H]2O[C@H](COP(=O)(O)OP(=O)(O)OP(=O)(O)O)[C@@H](OP(=O)(O)OP(=O)(O)O)[C@H]2O)c(=O)[nH]1 [pppGpp] | 163 ± 37 | 115 ± 17.8
